# ChEMBL document CHEMBL1158184, “Synthesis and anti-CVB 3 evaluation of substituted 5-nitro-2-phenoxybenzonitriles” (Bioorg Med Chem Lett, 2008)
# pIC50: −log10 of the molar value.
# Experiments:
# Coxsackievirus B3 = assay: Antiviral activity against Coxsackievirus B3 assessed as reduction of virus-induced cytopathogenicity after 3 days by MTS assay; assay type: functional, organism-based; conditions: Enterovirus B, 72 h
# Outline: (§1)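 MTS-based CPE reduction assay. Confluent cell monolayers were infected with 100 CCID50 of virus and left 2 h at 37 °C for adsorption, then the inoculum was removed and serial compound dilutions were added. MTS/PMS was added for 2 h and OD was read at 498 nm. EC50 was derived from %CPE relative to uninfected and infected untreated controls.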
# Echovirus E9 = assay: Antiviral activity against Echovirus 9 in human MRC5 cells; assay type: functional; outline: as §1
# enterovirus D68 = assay: Antiviral activity against Enterovirus 68 in human MRC5 cells; assay type: functional; outline: as §1
# Echovirus E11 = assay: Antiviral activity against Echovirus 11 in human MRC5 cells; assay type: functional; outline: as §1
# Coxsackievirus B5 = assay: Antiviral activity against Coxsackievirus B5 in african green monkey Vero cells; assay type: functional; outline: as §1
# Coxsackievirus B2 = assay: Antiviral activity against Coxsackievirus B2 in african green monkey Vero cells; assay type: functional; outline: as §1
# Coxsackievirus B1 = assay: Antiviral activity against Coxsackievirus B1 in african green monkey Vero cells; assay type: functional; outline: as §1
# Coxsackievirus A24 = assay: Antiviral activity against Coxsackievirus A24 in human MRC5 cells; assay type: functional
# Outline: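 MTS-based CPE-reduction assay. Confluent monolayers were infected with 100 CCID50 of virus and adsorbed for 2 h at 37 °C; virus was then removed and serial compound dilutions added. Cultures were incubated 3 days at 37 °C until complete CPE in the untreated virus control. After MTS/PMS for 2 h, OD was read at 498 nm, %CPE calculated against uninfected and infected-untreated controls, and EC50 derived.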
# Coxsackievirus B4 = assay: Antiviral activity against Coxsackievirus B4 in african green monkey Vero cells; assay type: functional; outline: as §1
# Coxsackievirus B6 = assay: Antiviral activity against Coxsackievirus B6 in african green monkey Vero cells; assay type: functional; outline: as §1
smiles,measurement,setting,value
N#Cc1cc([N+](=O)[O-])ccc1Oc1ccc(Cl)cc1Br,pIC50,Coxsackievirus B3,5.43
N#Cc1cc([N+](=O)[O-])ccc1Oc1cc(Cl)c(Cl)cc1Cl,pIC50,Coxsackievirus B3,4.23
CC(C)c1cccc(Oc2ccc([N+](=O)[O-])cc2C#N)c1,pIC50,Coxsackievirus B3,4.40
Cc1cc(Oc2ccc([N+](=O)[O-])cc2C#N)ccc1Br,pIC50,Coxsackievirus B3,5.59
N#Cc1cc([N+](=O)[O-])ccc1Oc1cc(Cl)ccc1Cl,Activity,Echovirus E9,>323 µM
same,Activity,enterovirus D68,>323 µM
same,pIC50,Coxsackievirus B3,5.42
same,Activity,Echovirus E11,>323 µM
N#Cc1cc([N+](=O)[O-])ccc1Oc1ccc(N)c([N+](=O)[O-])c1,pIC50,Coxsackievirus B3,5.00
N#Cc1cc([N+](=O)[O-])ccc1Oc1ccc(C(N)=O)cc1,pIC50,Coxsackievirus B3,< 3.45
Cc1cc(Cl)ccc1Oc1ccc([N+](=O)[O-])cc1C#N,pIC50,Coxsackievirus B3,4.96
N#Cc1cc([N+](=O)[O-])ccc1Oc1ccc(Cl)c(Cl)c1,Activity,Coxsackievirus B5,18 µM
same,Activity,Coxsackievirus B2,15 µM
same,Activity,Coxsackievirus B1,15 µM
same,Activity,Coxsackievirus A24,1.8 µM
same,Activity,Coxsackievirus B4,17 µM
same,Activity,Coxsackievirus B6,12 µM
same,Activity,Echovirus E9,>324 µM
same,Activity,enterovirus D68,12 µM
same,pIC50,Coxsackievirus B3,5.19
same,Activity,Echovirus E11,6.7 µM
N#Cc1ccccc1Oc1ccc([N+](=O)[O-])cc1C#N,pIC50,Coxsackievirus B3,4.96
N#Cc1cc([N+](=O)[O-])ccc1Oc1ccccc1Br,pIC50,Coxsackievirus B3,< 3.84
Cc1cc(C)cc(Oc2ccc([N+](=O)[O-])cc2C#N)c1,pIC50,Coxsackievirus B3,< 3.49
Cc1cccc(Oc2ccc([N+](=O)[O-])cc2C#N)c1,Activity,Coxsackievirus B5,13 µM
same,Activity,Coxsackievirus B2,11 µM
same,Activity,Coxsackievirus B1,8.9 µM
same,Activity,Coxsackievirus A24,19 µM
same,Activity,Coxsackievirus B4,22 µM
same,Activity,Coxsackievirus B6,22 µM
same,Activity,Echovirus E9,>393 µM
same,Activity,enterovirus D68,76 µM
same,pIC50,Coxsackievirus B3,5.19
same,Activity,Echovirus E11,>393 µM
Cc1ccccc1Oc1ccc([N+](=O)[O-])cc1C#N,pIC50,Coxsackievirus B3,4.24
N#Cc1cc([N+](=O)[O-])ccc1Oc1cccc(I)c1,pIC50,Coxsackievirus B3,5.24
CC(=O)Nc1ccc(Oc2ccc([N+](=O)[O-])cc2C#N)cc1,pIC50,Coxsackievirus B3,< 3.47
N#Cc1cc([N+](=O)[O-])ccc1Oc1cccc(N)c1,pIC50,Coxsackievirus B3,3.62
CN(C)c1cccc(Oc2ccc([N+](=O)[O-])cc2C#N)c1,pIC50,Coxsackievirus B3,4.51
N#Cc1cc([N+](=O)[O-])ccc1Oc1ccc(Cl)c(Cl)c1Cl,pIC50,Coxsackievirus B3,< 3.84
N#Cc1cc([N+](=O)[O-])ccc1Oc1ccc(C(=O)O)cc1,pIC50,Coxsackievirus B3,< 3.45
N#Cc1cc([N+](=O)[O-])ccc1Oc1ccc(Br)cc1,pIC50,Coxsackievirus B3,5.24
COc1cccc(Oc2ccc([N+](=O)[O-])cc2C#N)c1,pIC50,Coxsackievirus B3,4.92
N#Cc1cc([N+](=O)[O-])ccc1Oc1ccc(Cl)cc1Cl,pIC50,Coxsackievirus B3,4.89
CC(=O)c1ccc(Oc2ccc([N+](=O)[O-])cc2C#N)cc1,pIC50,Coxsackievirus B3,4.46
N#Cc1cc([N+](=O)[O-])ccc1Oc1ccc([N+](=O)[O-])cc1,Activity,Coxsackievirus A24,>350 µM
same,Activity,Echovirus E9,>350 µM
same,Activity,enterovirus D68,>350 µM
same,pIC50,Coxsackievirus B3,5.48
same,Activity,Echovirus E11,>350 µM
N#Cc1cc([N+](=O)[O-])ccc1Oc1cccc(Cl)c1,pIC50,Coxsackievirus B3,5.31
N#Cc1cc([N+](=O)[O-])ccc1Oc1cccc(NC(N)=S)c1,pIC50,Coxsackievirus B3,3.63
N#Cc1cc([N+](=O)[O-])ccc1Oc1ccc(Cl)cc1,Activity,Echovirus E9,>364 µM
same,Activity,enterovirus D68,>364 µM
same,pIC50,Coxsackievirus B3,5.30
same,Activity,Echovirus E11,>364 µM
N#Cc1cc([N+](=O)[O-])ccc1Oc1cccc(Cl)c1Cl,Activity,Coxsackievirus B5,4.8 µM
same,Activity,Coxsackievirus B2,8.6 µM
same,Activity,Coxsackievirus B1,3.3 µM
same,Activity,Coxsackievirus A24,>309 µM
same,Activity,Coxsackievirus B4,17 µM
same,Activity,Coxsackievirus B6,10 µM
same,Activity,Echovirus E9,>323 µM
same,Activity,enterovirus D68,>323 µM
same,pIC50,Coxsackievirus B3,5.31
same,Activity,Echovirus E11,>323 µM
Cc1cc(Oc2ccc([N+](=O)[O-])cc2C#N)ccc1Cl,Activity,Coxsackievirus B5,2.1 µM
same,Activity,Coxsackievirus B2,5.2 µM
same,Activity,Coxsackievirus B1,4.8 µM
same,Activity,Coxsackievirus A24,234 µM
same,Activity,Coxsackievirus B4,>346 µM
same,Activity,Coxsackievirus B6,>346 µM
same,Activity,Echovirus E9,>346 µM
same,Activity,enterovirus D68,>346 µM
same,pIC50,Coxsackievirus B3,5.70
same,Activity,Echovirus E11,>346 µM
N#Cc1cccc(Oc2ccc([N+](=O)[O-])cc2C#N)c1,pIC50,Coxsackievirus B3,5.13
N#Cc1cc([N+](=O)[O-])ccc1Oc1cc(Cl)cc(Cl)c1,pIC50,Coxsackievirus B3,< 4.09
N#Cc1cc([N+](=O)[O-])ccc1Oc1ccc([N+](=O)[O-])cc1Cl,pIC50,Coxsackievirus B3,4.41
N#Cc1cc([N+](=O)[O-])ccc1Oc1ccccc1,Activity,Coxsackievirus B5,10 µM
same,Activity,Coxsackievirus B2,17 µM
same,Activity,Coxsackievirus B1,6.9 µM
same,Activity,Coxsackievirus A24,>240 µM
same,Activity,Coxsackievirus B4,26 µM
same,Activity,Coxsackievirus B6,19 µM
same,Activity,Echovirus E9,>416 µM
same,Activity,enterovirus D68,>416 µM
same,pIC50,Coxsackievirus B3,5.06
same,Activity,Echovirus E11,>416 µM
N#Cc1ccc(Oc2ccc([N+](=O)[O-])cc2C#N)c(Cl)c1,pIC50,Coxsackievirus B3,5.14
N#Cc1cc([N+](=O)[O-])ccc1Oc1cccc(Br)c1,pIC50,Coxsackievirus B3,5.30
N#Cc1cc([N+](=O)[O-])ccc1Oc1ccccc1Cl,Activity,Coxsackievirus B5,3.1 µM
same,Activity,Coxsackievirus B2,6.2 µM
same,Activity,Coxsackievirus B1,5.6 µM
same,Activity,Coxsackievirus A24,23 µM
same,Activity,Coxsackievirus B4,14 µM
same,Activity,Coxsackievirus B6,8.1 µM
same,Activity,Echovirus E9,35 µM
same,Activity,enterovirus D68,22 µM
same,pIC50,Coxsackievirus B3,5.16
same,Activity,Echovirus E11,35 µM
N#Cc1cc([N+](=O)[O-])ccc1Oc1ccc(N)cc1,pIC50,Coxsackievirus B3,3.97
N#Cc1cc([N+](=O)[O-])ccc1Oc1ccc(I)cc1,pIC50,Coxsackievirus B3,5.24
N#Cc1cc([N+](=O)[O-])ccc1Oc1cccc([N+](=O)[O-])c1,pIC50,Coxsackievirus B3,4.42
Cc1ccc(Oc2ccc([N+](=O)[O-])cc2C#N)cc1C,pIC50,Coxsackievirus B3,4.00
N#Cc1cc([N+](=O)[O-])ccc1Oc1ccc(CO)cc1,pIC50,Coxsackievirus B3,3.92
CC(C)(C)c1ccc(Oc2ccc([N+](=O)[O-])cc2C#N)cc1,pIC50,Coxsackievirus B3,< 3.47
Cc1cc(Oc2ccc([N+](=O)[O-])cc2C#N)ccc1[N+](=O)[O-],pIC50,Coxsackievirus B3,4.96
C[S+]([O-])c1ccc(Oc2ccc([N+](=O)[O-])cc2C#N)cc1 (stereo not given),pIC50,Coxsackievirus B3,3.69
N#Cc1cc([N+](=O)[O-])ccc1Oc1cccc(NC(N)=O)c1,pIC50,Coxsackievirus B3,< 3.47
N#Cc1cc([N+](=O)[O-])ccc1Oc1ccc(Br)cc1Br,pIC50,Coxsackievirus B3,5.21
N#Cc1cc([N+](=O)[O-])ccc1Oc1ccc(Br)c(Cl)c1,pIC50,Coxsackievirus B3,5.17
N#Cc1cc([N+](=O)[O-])ccc1Oc1ccc(Br)cc1Cl,pIC50,Coxsackievirus B3,5.43
CCc1cc(Oc2ccc([N+](=O)[O-])cc2C#N)ccc1Cl,pIC50,Coxsackievirus B3,< 3.48
N#Cc1ccc(Oc2ccc([N+](=O)[O-])cc2C#N)cc1,pIC50,Coxsackievirus B3,5.39
N#Cc1cc([N+](=O)[O-])ccc1Oc1cccc(C(=O)O)c1,pIC50,Coxsackievirus B3,< 3.45
Cc1ccc(Oc2ccc([N+](=O)[O-])cc2C#N)cc1,pIC50,Coxsackievirus B3,5.21
N#Cc1cc([N+](=O)[O-])ccc1Oc1c(Cl)cc(Cl)cc1Cl,pIC50,Coxsackievirus B3,4.14
COc1ccc(Oc2ccc([N+](=O)[O-])cc2C#N)cc1,pIC50,Coxsackievirus B3,4.34
CS(=O)(=O)c1ccc(Oc2ccc([N+](=O)[O-])cc2C#N)cc1,pIC50,Coxsackievirus B3,3.76
CC(=O)Nc1cccc(Oc2ccc([N+](=O)[O-])cc2C#N)c1,pIC50,Coxsackievirus B3,3.92
COc1ccccc1Oc1ccc([N+](=O)[O-])cc1C#N,pIC50,Coxsackievirus B3,4.27
CSc1ccc(Oc2ccc([N+](=O)[O-])cc2C#N)cc1,pIC50,Coxsackievirus B3,4.03
CC(=O)c1cccc(Oc2ccc([N+](=O)[O-])cc2C#N)c1,pIC50,Coxsackievirus B3,4.24
N#Cc1cc([N+](=O)[O-])ccc1Oc1ccc(Cl)cc1N,pIC50,Coxsackievirus B3,< 4.28
